Source: BindingDB's records for doi:10.1016/j.ejmech.2015.10.033 (Kyungpook National University, 2015)

Biological target: T1, Polyphenol oxidase 2 (Agaricus bisporus, UniProt O42713)
T1 sequence (O42713 whole entry): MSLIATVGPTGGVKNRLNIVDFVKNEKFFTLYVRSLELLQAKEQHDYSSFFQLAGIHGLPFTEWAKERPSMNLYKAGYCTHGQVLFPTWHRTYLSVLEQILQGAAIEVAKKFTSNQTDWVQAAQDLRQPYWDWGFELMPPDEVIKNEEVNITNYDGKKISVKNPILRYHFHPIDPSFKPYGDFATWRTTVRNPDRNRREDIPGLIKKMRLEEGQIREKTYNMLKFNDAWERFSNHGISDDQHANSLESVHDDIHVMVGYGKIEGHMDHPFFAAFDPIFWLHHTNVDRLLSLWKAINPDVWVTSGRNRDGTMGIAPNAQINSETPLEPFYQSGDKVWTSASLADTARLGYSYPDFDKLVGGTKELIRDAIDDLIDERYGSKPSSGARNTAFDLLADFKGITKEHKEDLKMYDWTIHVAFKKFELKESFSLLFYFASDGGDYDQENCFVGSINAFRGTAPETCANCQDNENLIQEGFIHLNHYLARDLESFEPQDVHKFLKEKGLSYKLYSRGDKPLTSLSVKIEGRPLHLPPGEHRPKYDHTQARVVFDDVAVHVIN
Assay: Non-competitive inhibition of mushroom tyrosinase using L-tyrosine as substrate by Lineweaver-Burk plots analysis
How it was run: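 Absorbance at 475 nm read at 30 °C in PBS with 5% DMSO. Global nonlinear Michaelis–Menten fitting over four inhibition models gave Vmax, Km, Kic and Kiu, with the model chosen by minimal χ2.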

Structure (SMILES) | Ki
NC(=S)c1ccccn1 | 2700 nM
NC(=S)c1ccccc1 | 700 nM
NC(=S)c1ccncc1 | 22300 nM
CCc1cc(C(N)=S)ccn1 [CHEBI:4885] | 1900 nM
CCCc1cc(C(N)=S)ccn1 [Ektebin] | 2400 nM
NC(=S)c1cccnc1 [thionicotinamide] | 4300 nM
